Measured values collected from several papers.
Effect on: cell growth or viability

CCCCCCCCCCCCCCCCCCOc1cccc(CC(=O)OCC[N+](CC)(CC)CC)c1  inhibition (HOP-62; SRB; 10 µM): 30.9%
CN(C)CCNC(=O)c1ccc(-c2nc3ccc4[nH]ncc4c3c3c2CCCCC3)c(F)c1  GI50 (K562; resazurin; 72 h): 1400 nM
O=C(/C=C/c1cccc(C(=O)NO)c1)NO  viability (OCI-Ly1; ATP luminescence; 0.1 µM; 5 days): 181%
Cc1n[nH]c2ccc3nc(-c4ccc(C(=O)NCCN(C)C)cc4F)c4c(c3c12)CCCCC4  GI50 (K562; resazurin; 72 h): 2000 nM
CC(=O)OC[C@H]1O[C@@H](n2cnc(N)nc2=O)[C@H](OC(C)=O)[C@@H]1OC(C)=O  viability (OCI-Ly1; ATP luminescence; 0.5 µM; 5 days): 169%
NCCNC(=O)c1ccc(-c2nc3ccc4[nH]ncc4c3c3c2CCCC3)cc1  GI50 (K562; resazurin; 72 h): 6100 nM
O=C(Nc1ccc(C2CCCCC2)cc1)[C@H]1O[C@H](O[C@@H]2[C@@H](OCc3ccc4ccccc4c3)[C@H](O[C@H]3O[C@H](CNS(=O)(=O)O)[C@@H](OCc4ccc5ccccc5c4)C[C@H]3NS(=O)(=O)O)[C@@H](NS(=O)(=O)O)C[C@H]2NS(=O)(=O)O)[C@H](OCc2ccc3ccccc3c2)[C@@H](NS(=O)(=O)O)[C@@H]1OCc1ccc2ccccc2c1  viability (4T1; CCK-8; 120 µM; 48 h): 5 to 10%
CCCCCCCCCCCCCCCCCCOc1ccccc1CC(=O)OCC[N+](C)(C)C  inhibition (HOP-62; SRB; 10 µM): 95.1%
COC(=O)CNC(=O)C(=O)OC  viability (OCI-Ly1; ATP luminescence; 0.5 µM; 5 days): 168%
CCCCCCCCCCCCCCCCCCOc1ccccc1CC(=O)OCC[N+](CC)(CC)CC  inhibition (HOP-92; SRB; 10 µM): 93.2%
CN(C)CCNC(=O)c1ccc(-c2nc3ccc4[nH]ncc4c3c3c2CCCC3)cc1  GI50 (K562; resazurin; 72 h): 1300 nM
CCCCCCCCCCCCCCCCCCOc1cccc(CC(=O)OCC[N+](C)(C)C)c1  inhibition (HOP-62; SRB; 10 µM): 3.94%
CN(C)CCNC(=O)c1ccc(-c2nc3ccc4[nH]ncc4c3c3c2COCC3)cc1  GI50 (K562; resazurin; 72 h): 3500 nM
CCCCCCCCCCCCCCCCCCOc1cccc(CC(=O)OCC[N+]2(C)CCCC2)c1  inhibition (HOP-62; SRB; 10 µM): 9.94%
O=C(CCCCCCC(=O)Nc1ccccc1)NO  viability (OCI-Ly1; ATP luminescence; 0.1 µM; 5 days): 162%
